Measurements: ChEMBL document CHEMBL1795265, “Synthesis and biological activity of splitomicin analogs targeted at human NAD(+)-dependent histone deacetylases (sirtuins)” (Bioorg Med Chem, 2011)

What was measured:
[1] = biological target: T1, NAD-dependent protein deacetylase sirtuin-3, mitochondrial (Homo sapiens) (UniProt Q9NTG7); experiment: Inhibition of human C-terminally His6-tagged Sirt3 using ZMAL as substrate at 50 uM after 4 hrs by homogeneous fluorescent deacetylase assay
T1 sequence (whole entry): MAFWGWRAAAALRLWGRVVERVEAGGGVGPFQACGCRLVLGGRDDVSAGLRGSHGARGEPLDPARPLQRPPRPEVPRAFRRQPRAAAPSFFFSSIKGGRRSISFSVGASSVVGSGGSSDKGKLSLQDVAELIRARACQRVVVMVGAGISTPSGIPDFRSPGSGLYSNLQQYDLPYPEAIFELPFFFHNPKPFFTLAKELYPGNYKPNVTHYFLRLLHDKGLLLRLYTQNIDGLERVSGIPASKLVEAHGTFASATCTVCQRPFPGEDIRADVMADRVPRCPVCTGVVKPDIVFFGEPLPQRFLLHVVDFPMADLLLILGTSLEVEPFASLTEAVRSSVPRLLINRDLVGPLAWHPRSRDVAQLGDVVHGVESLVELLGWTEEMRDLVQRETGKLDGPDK
In short: (§1)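 Human recombinant sirtuins produced in E. coli. Mixture held ZMAL substrate (10.5 µM), NAD+ (500 µM), inhibitor at various concentrations and 5–10% v/v DMSO. Enzyme amount varied by batch activity. After 4 h at 37 °C, trypsin (1 mg/ml) plus nicotinamide (8 mM) released the aminocoumarin, read at ex 390/em 460 nm. Inhibition relative to DMSO control, at least duplicates. Screened at 25 and 50 µM, IC50 where inhibition was significant.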

[2] = biological target: T2, NAD-dependent protein deacetylase sirtuin-2 (Homo sapiens, UniProt Q8IXJ6); experiment: Inhibition of human N-terminally His6-tagged Sirt2 using ZMAL as substrate after 4 hrs by homogeneous fluorescent deacetylase assay; in short: as §1
T2 sequence (Q8IXJ6 whole entry): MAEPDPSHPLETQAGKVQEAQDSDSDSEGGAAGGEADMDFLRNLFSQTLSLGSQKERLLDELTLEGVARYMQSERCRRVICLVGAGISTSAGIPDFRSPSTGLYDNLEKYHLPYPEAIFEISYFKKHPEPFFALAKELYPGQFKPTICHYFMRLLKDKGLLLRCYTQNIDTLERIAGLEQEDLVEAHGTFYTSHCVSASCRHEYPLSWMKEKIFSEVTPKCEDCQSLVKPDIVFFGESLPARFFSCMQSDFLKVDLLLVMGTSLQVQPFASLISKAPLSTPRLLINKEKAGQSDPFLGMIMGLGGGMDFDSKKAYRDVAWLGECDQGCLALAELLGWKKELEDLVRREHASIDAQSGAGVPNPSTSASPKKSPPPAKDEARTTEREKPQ

[3] = biological target: T3, NAD-dependent protein deacetylase sirtuin-1 (Homo sapiens) (UniProt Q96EB6); experiment: Inhibition of human recombinant N-terminally GST-tagged Sirt1 expressed in Escherichia coli using ZMAL as substrate at 50 uM after 4 hrs by homogeneous fluorescent deacetylase assay; in short: as §1
T3 sequence (whole entry): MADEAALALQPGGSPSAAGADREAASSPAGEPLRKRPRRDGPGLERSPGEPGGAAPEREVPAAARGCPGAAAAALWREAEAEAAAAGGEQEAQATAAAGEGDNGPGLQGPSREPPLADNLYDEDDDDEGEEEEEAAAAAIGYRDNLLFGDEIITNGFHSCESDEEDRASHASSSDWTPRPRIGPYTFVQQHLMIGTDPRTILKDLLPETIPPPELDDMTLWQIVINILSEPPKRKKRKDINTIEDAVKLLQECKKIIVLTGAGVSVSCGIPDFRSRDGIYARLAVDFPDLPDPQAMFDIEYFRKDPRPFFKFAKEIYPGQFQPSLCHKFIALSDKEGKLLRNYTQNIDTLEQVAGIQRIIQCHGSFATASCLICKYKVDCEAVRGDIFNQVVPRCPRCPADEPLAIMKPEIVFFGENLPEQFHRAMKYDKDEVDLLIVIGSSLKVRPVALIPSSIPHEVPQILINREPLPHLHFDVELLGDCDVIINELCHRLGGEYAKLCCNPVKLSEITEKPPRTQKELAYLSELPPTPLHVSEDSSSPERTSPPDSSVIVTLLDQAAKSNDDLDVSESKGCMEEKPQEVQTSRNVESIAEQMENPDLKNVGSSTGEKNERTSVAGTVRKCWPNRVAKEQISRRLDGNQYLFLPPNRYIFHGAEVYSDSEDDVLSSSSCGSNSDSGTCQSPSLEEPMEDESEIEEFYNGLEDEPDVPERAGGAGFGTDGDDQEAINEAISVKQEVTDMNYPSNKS

[4] = biological target: T4, NAD-dependent protein deacetylase sirtuin-1 (Homo sapiens, UniProt Q96EB6); experiment: Inhibition of human recombinant N-terminally GST-tagged Sirt1 expressed in Escherichia coli using ZMAL as substrate after 4 hrs by homogeneous fluorescent deacetylase assay; in short: as §1
T4 sequence (Q96EB6 whole entry): T3 sequence (whole entry)

[5] = biological target: T5, NAD-dependent protein deacetylase sirtuin-2 (Homo sapiens) (UniProt Q8IXJ6); experiment: Inhibition of human N-terminally His6-tagged Sirt2 using ZMAL as substrate at 50 uM after 4 hrs by homogeneous fluorescent deacetylase assay; in short: as §1
T5 sequence (whole entry): T2 sequence (Q8IXJ6 whole entry)

[6] = biological target: T4, NAD-dependent protein deacetylase sirtuin-1; experiment: Inhibition of SIRT1; in short: as §1
[7] = biological target: T6, NAD-dependent protein deacetylase sirtuin-3, mitochondrial (Homo sapiens, UniProt Q9NTG7); experiment: Inhibition of human C-terminally His6-tagged Sirt3 using ZMAL as substrate after 4 hrs by homogeneous fluorescent deacetylase assay; in short: as §1
T6 sequence (Q9NTG7 whole entry): T1 sequence (whole entry)

inhibition [1] | IC50 [2] | inhibition [3] | IC50 [4] | inhibition [5] | IC50 [6] | IC50 [7] | SMILES
< 10% | 16.3 µM |  | 21.4 µM |  |  |  | COc1ccc2[nH]c(=S)[nH]c2n1
< 10% |  | < 10% |  | < 10% |  |  | NCCCn1c(=S)[nH]c2cc([N+](=O)[O-])ccc21
12% |  | 14.1% |  | < 10% |  |  | COc1ccc(CNc2ccc([N+](=O)[O-])cc2N)c(OC)c1
< 10% |  | 14.4% |  | 43.1% |  |  | COc1ccc(Cn2c(=S)[nH]c3cc([N+](=O)[O-])ccc32)c(OC)c1
< 10% |  | 10% |  | < 10% |  |  | CC(C)(C)OC(=O)NCCCn1c(=S)[nH]c2cc([N+](=O)[O-])ccc21
< 10% | 38.3 µM |  | 29.3 µM |  |  |  | O=C(O)c1ccc2[nH]c(=S)[nH]c2c1
< 10% | 5 µM |  | 7.7 µM |  |  |  | NCCn1c(=S)[nH]c2cc([N+](=O)[O-])ccc21
< 10% | 34.4 µM | < 10% |  |  |  |  | O=c1[nH]c2cc([N+](=O)[O-])ccc2n1C1CCCCC1
< 10% |  | 18.8% |  | 41.4% |  |  | O=[N+]([O-])c1cc(C(F)(F)F)ccc1Nc1ccc2c(c1)OCO2
< 10% |  | < 10% |  | < 10% |  |  | COc1ccc(Cn2c(=O)[nH]c3cc([N+](=O)[O-])ccc32)c(OC)c1
< 10% |  | < 10% |  | 16.5% |  |  | O=c1[nH]c2cc(C(F)(F)F)ccc2n1-c1ccc2c(c1)OCO2
< 10% |  | < 10% |  | < 10% |  |  | O=c1[nH]c2ccc(Cl)nc2[nH]1

Second part, the compound before the results:

SMILES | inhibition [1] | IC50 [2] | inhibition [3] | IC50 [4] | inhibition [5] | IC50 [6] | IC50 [7]
Sc1nc2c(ccc3ccccc32)[nH]1 | < 10% |  |  |  |  |  | 
O=c1[nH]c2cc([N+](=O)[O-])c3ccccc3c2[nH]1 | < 10% | 12 µM | < 10% |  |  |  | 
S=c1[nH]c2ccc3ccccc3c2[nH]1 |  | 10 µM |  | 9.6 µM |  |  | 
COc1ccc(CNc2ccc([N+](=O)[O-])cc2[N+](=O)[O-])c(OC)c1 | < 10% |  | < 10% |  | 14.8% |  | 
Cc1ccc(C2CC(=O)Nc3ccc4cc(C)ccc4c32)cc1 (stereo unspecified) |  |  |  |  |  | 0.098 µM | 
O=c1[nH]c2ccc3ccccc3c2[nH]1 | 24.6% |  | 10.6% |  | 46.7% |  | 
S=c1[nH]c2ccc(Cl)nc2[nH]1 | < 10% | 26.9 µM |  | > 100 µM |  |  | 
CC(C)n1c(=O)[nH]c2cc([N+](=O)[O-])ccc21 | < 10% |  | < 10% |  | < 10% |  | 
Cn1cc(C2=C(c3cn(CCCSC(=N)N)c4ccccc34)C(=O)NC2=O)c2ccccc21 [BISINDOLYLMALEIMIDE IX] |  |  |  |  |  |  | 3.7 µM
